Compounds with a hit are over-represented: about 1.3% of the library has one in this group of screens.
FN deposit inh = fibronectin deposition inhibition. AH1F fibroblasts, Alexa488-fibronectin deposition fluorescence, overnight. inhibition, % at 12.6 µM. actives 0.086% (n = 350,000);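 active means mean inhibition across replicates of 30% or more, regardless of how many single replicates reach that level; inconclusive means mean under 30% yet at least half of replicates reach 30%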;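 further: positive control wells lacked labelled fibronectin entirely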
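material = AH1F fibroblast monolayer depositing Alexa488-labelled fibronectin into matrix | amount = 10000 AH1F cells/well | buffer or medium = DMEM plus 2% serum, read in PBS | incubation = 1 h cell adhesion before compound, then overnight fibronectin incubation | detection = fluorescence at 485 nm excitation, 525 nm emission | evaluation = percent inhibition as loss of matrix-bound fibronectin fluorescence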
AF4-AF9 inh = inhibitors of human MLL-AF4/AF9 interaction. P42568. AlphaScreen, biotin-AF4 peptide binding to FLAG-AF9. inhibition, % at 10 µM. actives 0.47% (n = 350,000);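 active means every replicate reaching a set inhibition limit, whatever the replicate mean, cut at about 25% in these data; inconclusive means mean inhibition reaches that limit but some replicates miss it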;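 further: 0% = plate neutral control median and 100% = total signal loss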
PDI inh = PDI (human) enzyme inhibition; inhibition, % at 10 µM; AID 588391; P07237; actives 0.052% (n = 350,000); PDI insulin aggregation turbidity, A650, 90 min;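 active means mean inhibition across replicates of 30% or more, whatever share of single replicates reach that level; inconclusive means mean inhibition below 30% while every single replicate reaches 30%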
ERp5 block = ERp5 (human) disulfide isomerase inhibition. actives 0.05% (n = 350,000). inhibition, % at 9.99 µM. ERp5 insulin aggregation, absorbance 650 nm, 90 min. Q15084;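 active means mean replicate inhibition above about 25%, with every replicate also reaching it, limit read from the data, passing the limit was not always enough; inconclusive means only one of those two criteria met; inactive means neither criterion met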
SIRT5 inh = sirtuin-5 (human) deacylase inhibition. Purified SirT5, succinyl-peptide AMC, trypsin-coupled fluorescence. inhibition, % at 15 µM. AID 652115. Q9NXA8. actives 1.1% (n = 330,000); in the data active means inhibition above about 15%; inconclusive means no clear call, values can overlap the other calls
* hit, by the source's call; ! = not confirmed by another sample.

How did O=C(NNC(=O)c1ccccc1-n1cccc1)c1ccccc1 do in these assays?
PDI inh: 2

How did COc1cccc(CN2C[C@@H]3N[C@H](C2)C3c2ccc(-c3ccccc3C)cc2)c1 (stereo partly specified) do in these assays?
FN deposit inh: 1

How did Cc1ncc(CN2CCCC(C(=O)Nc3ccc(-c4cscn4)cc3)C2)cn1 (stereo unspecified) do in these assays?
FN deposit inh: -5; AF4-AF9 inh: 0; PDI inh: 1; ERp5 block: -1; SIRT5 inh: 4

Results for CCCC(C(=O)O)N1C(=O)/C(=C2\C(=O)N(C)c3ccccc32)SC1=S (stereo unspecified) ?
PDI inh: 4

How did Cc1cc(-c2nc(-c3ccc(C(C)(C)C)cc3)no2)no1 do in these assays?
FN deposit inh: -5; AF4-AF9 inh: -4; PDI inh: -8; ERp5 block: 5; SIRT5 inh: -3

How did COC(=O)C[C@@H]1CC[C@@H](NC(=O)c2ccccc2F)[C@@H](CO)O1 do in these assays?
FN deposit inh: -1; AF4-AF9 inh: -3; ERp5 block: 4

Results for Cc1ccc(S(=O)(=O)NNC(=O)c2c(O)c3ccccc3[nH]c2=O)cc1 ?
FN deposit inh: 5; AF4-AF9 inh: -20; PDI inh: 5; ERp5 block: -2; SIRT5 inh: 17*

Results for COC(=O)c1ccc(/C=N/NC(=O)C2CC(=O)N(c3ccc(OC)cc3)C2)cc1 (stereo unspecified) ?
FN deposit inh: 7; AF4-AF9 inh: -9; PDI inh: -11; ERp5 block: 1; SIRT5 inh: -3

What do the screens show for `Cc1ccc(S(=O)(=O)N[C@@H]2CC[C@@H](CC(=O)N3CCN(c4ccccc4)CC3)O[C@@H]2CO)cc1`?
AF4-AF9 inh: 1; ERp5 block: 1; SIRT5 inh: 24*

How did CN(C)CCOC(=O)NCC12CC3CC(CC(C3)C1)C2 do in these assays?
FN deposit inh: 0; AF4-AF9 inh: -2; PDI inh: -14; ERp5 block: 2; SIRT5 inh: 21*

How did Nc1nc(CSc2ccc(Cl)cc2)nc(N2CCCCC2)n1 do in these assays?
FN deposit inh: 2; AF4-AF9 inh: 4; PDI inh: 3; ERp5 block: 6; SIRT5 inh: 18*

How did COc1ccc(N(C(=O)c2ccco2)C(C(=O)NC2CCCC2)c2ccc(C)cc2)c(OC)c1 (stereo unspecified) do in these assays?
FN deposit inh: -4; AF4-AF9 inh: 2; PDI inh: -13; ERp5 block: -2; SIRT5 inh: 1

What do the screens show for `COc1ccc(C2CC(=O)Oc3c(C(CCN4CCN(c5ccccc5)CC4)c4ccc(N(C)C)cc4)c(OC)cc(OC)c32)cc1` (stereo unspecified)?
FN deposit inh: 1; AF4-AF9 inh: 14; PDI inh: 11; ERp5 block: 1; SIRT5 inh: 1

How did COc1cccc(-c2ccc3c(c2)[C@@H]2[C@@H](CCN2C(=O)NC2CCCC2)[C@H](CO)N3C)c1 do in these assays?
FN deposit inh: -21; AF4-AF9 inh: 26*; ERp5 block: -2

Results for COc1ccc(OC)c(NC(=O)c2nc(S(=O)(=O)Cc3ccccc3)ncc2Cl)c1 ?
FN deposit inh: 56*; AF4-AF9 inh: 1; PDI inh: -3; ERp5 block: -2; SIRT5 inh: 0

How did Cc1ccccc1-c1noc(CCC(=O)NCC2CCCO2)n1 (stereo unspecified) do in these assays?
FN deposit inh: -8; PDI inh: 2

What do the screens show for `O=c1c2sc3nc(N4CCOCC4)c4c(c3c2ncn1-c1ccccc1)CCCC4`?
FN deposit inh: -11; AF4-AF9 inh: -1; PDI inh: -6; ERp5 block: 3; SIRT5 inh: -9

Results for COc1ccc(C(=O)Nn2cnc3scc(-c4cccs4)c3c2=O)c(O)c1 ?
PDI inh: -6

What do the screens show for `COc1ccc(C[C@H]2CN3C(=NC[C@H]3Cc3ccccc3)N2CCNC(=O)c2ccc(C)c(Br)c2)cc1`?
PDI inh: 17

Results for CC(C)NC(=O)Nc1ccc2c(c1)C(=O)N([C@H](C)CO)C[C@@H](C)[C@@H](CN(C)Cc1ccc(C(F)(F)F)cc1)OCCCC[C@H](C)O2 ?
FN deposit inh: 11; AF4-AF9 inh: 3; ERp5 block: -5; SIRT5 inh: 3
